Measurements as given in ChEMBL document CHEMBL3232844, “Synthesis and structure activity relationships of schweinfurthin indoles” (2014).

What was measured:
Format in all cases: functional
[1] = test system: MOLT-4; assay: Cytotoxicity against human MOLT4 cells
In short: (§1)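 Tested in a 60-cell-line human tumor panel screen; the read-out is growth inhibition, reported as GI50 for each cell line.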

[2] = test system: SK-MEL-5; assay: Cytotoxicity against human SK-MEL-5 cells; in short: as §1
[3] = test system: PC-3; assay: Cytotoxicity against human PC3 cells; in short: as §1
[4] = test system: HCT-116; assay: Cytotoxicity against human HCT116 cells; in short: as §1
[5] = Cytotoxicity against human HCT15 cells; in short: as §1
[6] = test system: NCI-H460; assay: Cytotoxicity against human NCI-H460 cells; in short: as §1
[7] = test system: COLO 205; assay: Cytotoxicity against human COLO205 cells; in short: as §1
[8] = Cytotoxicity against human OVCAR3 cells; in short: as §1
[9] = test system: ACHN; assay: Cytotoxicity against human ACHN cells; in short: as §1
[10] = Cytotoxicity against human UACC62 cells
In short: (§2)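 Cell line run as part of the 60-cell-line screening panel; growth inhibition was reported as a GI50 for each line.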

[11] = test system: SK-MEL-2; assay: Cytotoxicity against human SK-MEL-2 cells; in short: as §1
[12] = Cytotoxicity against human UO31 cells; in short: as §2
[13] = test system: CCRF-CEM; assay: Cytotoxicity against human CCRF-CEM cells
[14] = test system: HT-29; assay: Cytotoxicity against human HT-29 cells; in short: as §1
[15] = test system: MDA-MB-468; assay: Cytotoxicity against human MDA-MB-468 cells; in short: as §1
[16] = Cytotoxicity against human NCI-ADR-RES cells; in short: as §1
[17] = test system: SK-OV-3; assay: Cytotoxicity against human SKOV3 cells; in short: as §1
[18] = Cytotoxicity against human OVCAR4 cells; in short: as §1
[19] = test system: RXF 393; assay: Cytotoxicity against human RXF393 cells; in short: as §1
[20] = test system: M14; assay: Cytotoxicity against human M14 cells; in short: as §1
[21] = test system: NCI-H226; assay: Cytotoxicity against human NCI-H226 cells; in short: as §1
[22] = test system: NCI-H23; assay: Cytotoxicity against human NCI-H23 cells; in short: as §1
[23] = Cytotoxicity against human EKVX cells; in short: as §1
[24] = test system: SN12C; assay: Cytotoxicity against human SN12C cells; in short: as §1
[25] = test system: HL-60(TB); assay: Cytotoxicity against human HL-60(TB) cells
In short: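 Tested within the NCI 60-cell-line screen, with GI50 as the read-out. Values are the average of two independent experiments. The lowest concentration tested was 10 nM.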

[26] = test system: MDA-MB-435; assay: Cytotoxicity against human MDA-MB-435 cells; in short: as §1
[27] = test system: LOX IMVI; assay: Cytotoxicity against human LOXIMVI cells; in short: as §1
[28] = test system: MDA-MB-231; assay: Cytotoxicity against human MDA-MB-231 cells; in short: as §1
[29] = test system: IGROV-1; assay: Cytotoxicity against human IGROV1 cells; in short: as §1
[30] = test system: CAKI-1; assay: Cytotoxicity against human Caki1 cells; in short: as §1
[31] = test system: SF-295; assay: Cytotoxicity against human SF295 cells; in short: as §1
[32] = test system: A498; assay: Cytotoxicity against human A498 cells; in short: as §1
[33] = test system: NCI-H322M; assay: Cytotoxicity against human NCI-H322M cells; in short: as §1
[34] = test system: T47D; assay: Cytotoxicity against human T47D cells; in short: as §2
[35] = Cytotoxicity against human UACC257 cells; in short: as §2
[36] = test system: A549; assay: Cytotoxicity against human A549 cells; in short: as §1
[37] = test system: SNB-75; assay: Cytotoxicity against human SNB75 cells; in short: as §2
[38] = test system: 786-0; assay: Cytotoxicity against human 786-0 cells; in short: as §1
[39] = test system: BT-549; assay: Cytotoxicity against human BT549 cells; in short: as §1
[40] = test system: K562; assay: Cytotoxicity against human K562 cells; in short: as §1
[41] = test system: U-251; assay: Cytotoxicity against human U251 cells; in short: as §2
[42] = test system: MCF7; assay: Cytotoxicity against human MCF7 cells; in short: as §1
[43] = test system: SF-539; assay: Cytotoxicity against human SF539 cells; in short: as §1
[44] = read-out: pLC50 (the source's name) (converted)

## COc1cc(/C=C/c2cc(OC)c3cc[nH]c3c2)cc2c1O[C@]1(C)CC[C@@H](O)C(C)(C)[C@H]1C2
[1]
  GI50: 91.2 nM
[1]; [44]
  CC50: > 100000 nM
[1]; read-out: pTGI (converted)
  TGI: 490 nM
[2]
  GI50: 178 nM
[2]; [44]
  CC50: 708 nM
[2]; read-out: pTGI (converted)
  TGI: 355 nM
[3]
  GI50: 191 nM
  LC50: > 100000 nM
[3]; read-out: pTGI (converted)
  TGI: 1780 nM
[4]
  GI50: 537 nM
[4]; [44]
  CC50: 6030 nM
[4]; read-out: pTGI (converted)
  TGI: 2040 nM
[5]; HCT-15
  GI50: 398 nM
[5]; HCT-15, read-out: pLC50 (the source's name) (converted)
  CC50: > 100000 nM
[5]; HCT-15, read-out: pTGI (converted)
  TGI: 7940 nM
[6]
  GI50: 380 nM
[6]; [44]
  CC50: 37200 nM
[6]; read-out: pTGI (converted)
  TGI: 2290 nM
[7]
  GI50: 219 nM
[7]; [44]
  CC50: 891 nM
[7]; read-out: pTGI (converted)
  TGI: 447 nM
[8]; OVCAR-3
  GI50: 1200 nM
[8]; OVCAR-3, read-out: pLC50 (the source's name) (converted)
  CC50: 10000 nM
[8]; OVCAR-3, read-out: pTGI (converted)
  TGI: 3160 nM
[9]
  GI50: 575 nM
  LC50 (concentration killing 50% of cells): > 100000 nM
[9]; read-out: pTGI (converted)
  TGI: 6920 nM
[10]; UACC-62
  GI50: 162 nM
[10]; UACC-62, read-out: pLC50 (the source's name) (converted)
  CC50: 955 nM
[10]; UACC-62, read-out: pTGI (converted)
  TGI: 398 nM
[11]
  GI50: 309 nM
[11]; [44]
  CC50: > 100000 nM
[11]; read-out: pTGI (converted)
  TGI: 1740 nM
[12]; UO-31
  GI50: 186 nM
  LC50: > 100000 nM
[12]; UO-31, read-out: pTGI (converted)
  TGI: 977 nM
[13]
  GI50: 151 nM
[13]; [44]
  CC50: > 100000 nM
[14]
  GI50: 288 nM
[14]; [44]
  CC50: > 100000 nM
[14]; read-out: pTGI (converted)
  TGI: 1780 nM
[15]
  GI50: 631 nM
  LC50: > 100000 nM
[15]; read-out: pTGI (converted)
  TGI: 4470 nM
[16]
  GI50: 2090 nM
[16]; [44]
  CC50: > 100000 nM
[16]; read-out: pTGI (converted)
  TGI: 20000 nM
[17]
  GI50: 339 nM
[17]; read-out: pTGI (converted)
  TGI: 1290 nM
[18]; OVCAR-4
  GI50: 871 nM
[18]; OVCAR-4, read-out: pLC50 (the source's name) (converted)
  CC50: > 100000 nM
[18]; OVCAR-4, read-out: pTGI (converted)
  TGI: 26900 nM
[19]
  GI50: 24 nM
  LC50: 316 nM
[19]; read-out: pTGI (converted)
  TGI: 60.3 nM
[20]
  GI50: 174 nM
[20]; [44]
  CC50: 741 nM
[20]; read-out: pTGI (converted)
  TGI: 355 nM
[21]
  GI50: 1740 nM
[21]; [44]
  CC50: 58900 nM
[21]; read-out: pTGI (converted)
  TGI: 7080 nM
[22]
  GI50: 692 nM
[22]; [44]
  CC50: > 100000 nM
[22]; read-out: pTGI (converted)
  TGI: 3390 nM
[23]
  GI50: 537 nM
[23]; [44]
  CC50: > 100000 nM
[23]; read-out: pTGI (converted)
  TGI: 6030 nM
[24]
  GI50: 6170 nM
  LC50: > 100000 nM
[24]; read-out: pTGI (converted)
  TGI: 51300 nM
[25]
  GI50: 138 nM
[25]; [44]
  CC50: > 100000 nM
[25]; read-out: pTGI (converted)
  TGI: 1320 nM
[26]
  GI50: 355 nM
[26]; [44]
  CC50: > 100000 nM
[26]; read-out: pTGI (converted)
  TGI: 2570 nM
[27]
  GI50: 389 nM
[27]; [44]
  CC50: 4470 nM
[27]; read-out: pTGI (converted)
  TGI: 1480 nM
[28]
  GI50: 851 nM
  LC50: > 100000 nM
[28]; read-out: pTGI (converted)
  TGI: 4570 nM
[29]
  GI50: 977 nM
[29]; [44]
  CC50: > 100000 nM
[29]; read-out: pTGI (converted)
  TGI: 13500 nM
[30]
  GI50: 79.4 nM
  LC50: 851 nM
[30]; read-out: pTGI (converted)
  TGI: 269 nM
[31]; read-out: GI50
  GI50: 55 nM
[31]; read-out: pGI50 (converted)
  GI50: 55 nM
[31]; [44]
  CC50: 794 nM
[31]; read-out: pTGI (converted)
  TGI: 224 nM
[32]
  GI50: 245 nM
[32]; read-out: pTGI (converted)
  TGI: 813 nM
[33]
  GI50: 3550 nM
[33]; [44]
  CC50: > 100000 nM
[33]; read-out: pTGI (converted)
  TGI: 37200 nM
[34]
  GI50: 2820 nM
[34]; [44]
  CC50: > 100000 nM
[34]; read-out: pTGI (converted)
  TGI: 50100 nM
[35]; UACC-257
  GI50: 295 nM
[35]; UACC-257, read-out: pTGI (converted)
  TGI: 759 nM
[36]
  GI50: 871 nM
[36]; [44]
  CC50: > 100000 nM
[36]; read-out: pTGI (converted)
  TGI: 17800 nM
[37]
  GI50: 93.3 nM
[37]; read-out: pTGI (converted)
  TGI: 468 nM
[38]
  GI50: 72.4 nM
  LC50 (concentration killing 50% of cells): 3020 nM
[38]; read-out: pTGI (converted)
  TGI: 468 nM
[39]
  GI50: 229 nM
[39]; [44]
  CC50: > 100000 nM
[39]; read-out: pTGI (converted)
  TGI: 3090 nM
[40]
  GI50: 324 nM
[40]; [44]
  CC50: > 100000 nM
[40]; read-out: pTGI (converted)
  TGI: 1380 nM
[41]
  GI50: 331 nM
[41]; [44]
  CC50: 31600 nM
[41]; read-out: pTGI (converted)
  TGI: 3630 nM
[42]
  GI50: 389 nM
  LC50: > 100000 nM
[42]; read-out: pTGI (converted)
  TGI: 2000 nM
[43]
  GI50: 141 nM
[43]; [44]
  CC50: 3090 nM
[43]; read-out: pTGI (converted)
  TGI: 468 nM
